ChEMBL document CHEMBL4613262, “Revisiting Aldehyde Oxidase Mediated Metabolism in Drug-like Molecules: An Improved Computational Model” (J Med Chem, 2020)

How the values were obtained:
Aldehyde oxidase [1] = molecular target: T1, Aldehyde oxidase (Homo sapiens, UniProt Q06278); test: Substrate activity at aldehyde oxidase in human liver cytosol assessed as mono-oxide metabolite formation at 10 uM measured after 3 hrs in presence of AOX inhibitor raloxifene by UPLC/Q-TOF MS analysis; assay type: ADME, subcellular
T1 sequence (Q06278 whole entry): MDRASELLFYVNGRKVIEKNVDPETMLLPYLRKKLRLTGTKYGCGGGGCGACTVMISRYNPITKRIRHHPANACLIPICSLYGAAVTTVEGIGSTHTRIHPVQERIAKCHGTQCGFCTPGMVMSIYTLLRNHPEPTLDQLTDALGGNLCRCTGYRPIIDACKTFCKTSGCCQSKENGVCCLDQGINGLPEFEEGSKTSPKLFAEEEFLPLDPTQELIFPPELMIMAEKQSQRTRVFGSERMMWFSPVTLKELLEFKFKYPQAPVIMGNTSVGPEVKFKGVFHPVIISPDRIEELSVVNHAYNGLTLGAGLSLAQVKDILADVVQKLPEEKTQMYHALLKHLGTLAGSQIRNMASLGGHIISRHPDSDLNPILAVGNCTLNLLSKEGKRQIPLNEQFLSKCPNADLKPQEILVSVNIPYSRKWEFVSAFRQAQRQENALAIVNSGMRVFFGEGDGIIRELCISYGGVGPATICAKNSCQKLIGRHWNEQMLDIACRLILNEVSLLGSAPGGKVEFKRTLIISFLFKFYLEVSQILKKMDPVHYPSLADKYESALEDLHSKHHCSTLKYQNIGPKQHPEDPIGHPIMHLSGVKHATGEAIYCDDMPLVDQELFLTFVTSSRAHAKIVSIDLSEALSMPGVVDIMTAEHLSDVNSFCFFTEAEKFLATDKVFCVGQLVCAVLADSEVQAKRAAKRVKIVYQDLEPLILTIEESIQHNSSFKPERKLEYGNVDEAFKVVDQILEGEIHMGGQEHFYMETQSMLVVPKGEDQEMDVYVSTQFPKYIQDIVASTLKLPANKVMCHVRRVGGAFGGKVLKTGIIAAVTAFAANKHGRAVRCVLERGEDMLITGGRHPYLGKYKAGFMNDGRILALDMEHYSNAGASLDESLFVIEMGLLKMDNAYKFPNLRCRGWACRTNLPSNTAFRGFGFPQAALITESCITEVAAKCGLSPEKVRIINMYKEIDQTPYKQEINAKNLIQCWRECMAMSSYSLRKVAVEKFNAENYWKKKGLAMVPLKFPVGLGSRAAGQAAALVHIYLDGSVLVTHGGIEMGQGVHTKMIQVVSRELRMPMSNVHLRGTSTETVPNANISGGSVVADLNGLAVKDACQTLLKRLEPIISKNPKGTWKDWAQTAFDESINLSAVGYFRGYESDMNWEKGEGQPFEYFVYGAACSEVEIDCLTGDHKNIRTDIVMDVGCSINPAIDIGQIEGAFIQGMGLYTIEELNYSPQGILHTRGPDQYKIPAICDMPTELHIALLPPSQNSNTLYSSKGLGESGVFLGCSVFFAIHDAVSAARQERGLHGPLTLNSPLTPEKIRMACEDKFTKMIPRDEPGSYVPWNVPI
Procedure, shortened: (§1)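 Human liver cytosol (2 mg/mL final protein) in 100 mM potassium phosphate pH 7.4 with 2 mM MgCl2, 10 μM test compound, 100 μM inhibitor, DMSO 1.1% final. Pre-incubated 3 min at 37°C, started by adding compound, run 3 h at 37°C, stopped with ice-cold acetonitrile. Supernatant analysed by UPLC/Q-TOF MS (positive ESI) for oxidative metabolite peak area. Inhibition ratio taken against no-inhibitor controls; triplicate.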

Aldehyde oxidase [2] = molecular target: T1, Aldehyde oxidase; test: Substrate activity at aldehyde oxidase in human liver cytosol assessed as mono-oxide metabolite formation at 10 uM measured after 3 hrs in presence of AOX inhibitor hydralazine by UPLC/Q-TOF MS analysis; assay type: ADME, subcellular; procedure, shortened: as §1

Structure (SMILES) | Drug metabolism (Aldehyde oxidase [1]) | Drug metabolism (Aldehyde oxidase [2])
N#C/C(=C\c1ccc(-c2cc(Cl)ccc2Cl)o1)C(=O)Nc1cccc2ncccc12 | Metabolite_Notdetected | Metabolite_Notdetected
Cc1cc(Nc2ccc(NC(=O)c3ccc(Nc4ccnc5ccccc45)cc3)cc2)nc(N)n1 | Metabolite_Notdetected | Metabolite_Notdetected
Cl.Cl.Fc1cc(-c2cccc3ncc(-c4cnn(C5CCNCC5)c4)nc23)cc(F)c1CN1CCOCC1 | Metabolite_Notdetected | Metabolite_Notdetected
Cl.O=C(Nc1ccccc1-c1cn2c(CN3CCNCC3)csc2n1)c1cnc2ccccc2n1 | Metabolite_Notdetected | Metabolite_Notdetected

Continued, values first:

Drug metabolism (Aldehyde oxidase [1]) | Drug metabolism (Aldehyde oxidase [2]) | Structure (SMILES)
Metabolite_Notdetected | Metabolite_Notdetected | O=C(c1cncc(Br)c1)N1CCC(N2CCCC2)CC1
Metabolite_Notdetected | Metabolite_Notdetected | O=C(NCC(=O)N1CCCC1)Nc1ccc2cnccc2c1
